Activity calls are given as the source filed them. The calls are words filed in the database; no cut-off is given here.
Assays:
Human betaherpesvirus 5 = test: Inhibition of HCMV UL76 encoded endonuclease expressed in Escherichia coli BL21 (DE3)-RIL assessed as inhibition of supercoiled double stranded phi X 174 bacteriophage DNA cleavage after 1 hr by agarose gel electrophoresis
Method in brief: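 Calmodulin-tagged HCMV UL76 endonuclease purified from E. coli BL21-codon DE3-RIL carrying pCBP-UL76. Serially diluted compound incubated with 1 µg CsCl-purified supercoiled dsDNA φX174, reaction buffer and enzyme at 37 °C for 1 h. Products resolved on 1% agarose gel. IC50 is the concentration giving 50% inhibition of substrate cleavage.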

[1] = system: Salmonella enterica subsp. enterica; test: Antibacterial activity against Salmonella enteritidis ATCC 13076 up to 100 ug/disk after 24 hrs by agar well diffusion method; format: functional, organism-based; conditions: Salmonella enterica subsp. enterica serovar Enteritidis, in the assay text read “paper disk diffusion method” for “agar well diffusion method”
Method in brief: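 S. enteritidis ATCC13076 grown in LB broth 24 h at 37 °C. Broth culture (0.3 mL) mixed into 0.7% LB soft agar and layered over 1.5% LB hard agar. Compound applied to 8 mm paper disks at 2 μg/μL, tested up to 100 μg/disk. Ampicillin (5 μg/μL) and solvent served as controls. Plates incubated 24 h at 37 °C.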

RAW264.7 [2] = test: Antiinflammatory activity in LPS-stimulated mouse RAW264.7 cells assessed as iNOS protein expression at 10 uM after 16 hrs by immunoblot analysis relative to control; conditions: RAW264.7, 16 h
RAW264.7 [3] = test: Antiinflammatory activity in LPS-stimulated mouse RAW264.7 cells assessed as inhibition of COX2 protein expression at 10 uM after 16 hrs by immunoblot analysis relative to control; format: functional
Method in brief: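 RAW 264.7 macrophages (ATCC TIB-71) stimulated with E. coli LPS (0.01 μg/mL) for 16 h with or without compound. Cells washed in ice-cold PBS, lysed, and spun at 20,000g for 30 min at 4 °C. Equal protein loaded for SDS-PAGE and transferred to PVDF. Blots probed 180 min with anti-iNOS or anti-COX-2 (1:1000) and detected by ECL. Levels expressed relative to LPS-only cells. CAPE 10 µM used as reference.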

RAW264.7 [4] = test: Antiinflammatory activity in LPS-stimulated mouse RAW264.7 cells assessed as COX2 protein expression at 10 uM after 16 hrs by immunoblot analysis relative to control; conditions: RAW264.7, 16 h

| Compound | inhibition (Human betaherpesvirus 5) | inhibition [1] | iNOS protein level (% of LPS control) at 10 µM (RAW264.7 [2]) | inhibition (RAW264.7 [3]) | COX-2 protein level (% of LPS control) at 10 µM (RAW264.7 [4]) | Activity (RAW264.7 [3]) |
| --- | --- | --- | --- | --- | --- | --- |
| C=C1C(=O)O[C@@H]2[C@@H]1C[C@H](OC(C)=O)[C@@](O)(COC(C)=O)CC/C=C(\C)CC/C=C(\C)[C@H]2O (relative stereo) [DURUMOLIDE G] | inactive | inactive | 7.3% | inactive |  |  |
| C=C1C(=O)O[C@@H]2[C@@H]1C[C@H]1O[C@]1(C)CC/C=C(\C)CC/C=C(\C)[C@H]2O [DURUMOLIDE J] | inactive | inactive | 0.1% | inactive |  |  |
| C=C1C(=O)O[C@H]2C(=O)/C(C)=C/CC/C(C)=C/CC[C@@]3(CO)O[C@@H]3C[C@H]12 (relative stereo) [DURUMOLIDE K] | inactive | inactive | 5.7% |  | 71.6% |  |
| C=C1C(=O)O[C@@H]2[C@@H]1C[C@H]1O[C@]1(COC(C)=O)CC/C=C(\C)[C@@H](O)C/C=C(\C)[C@H]2OC(C)=O (relative stereo) [DURUMOLIDE I] | inactive | inactive | 6.2% | inactive |  |  |
| C=C1C(=O)O[C@@H]2[C@@H]1C[C@H](OC(C)=O)[C@@](O)(COC(C)=O)CC/C=C(\C)CC/C=C(\C)[C@H]2OC(C)=O (relative stereo) [DURUMOLIDE H] | inactive | inactive | 22.6% |  |  | inactive |
| O=C(/C=C/c1ccc(O)c(O)c1)OCCc1ccccc1 [CAFFEIC ACID PHENETHYL ESTER] |  |  | 1.5% |  | 70.2% |  |
| C=C1C(=O)O[C@H]2C/C(C)=C/CC/C(C)=C/CC[C@](O)(COC(C)=O)[C@@H](O)C[C@H]12 [DURUMOLIDE F] | inactive | inactive | 0.8% |  | 47.8% |  |
| C=C1C(=O)O[C@H]2C/C(C)=C/CC/C(C)=C/CC[C@@]3(CO)O[C@@H]3C[C@H]12 [SINULAROLIDE D] | inactive | inactive | 2.2% | inactive |  |  |
| C=C1C(=O)O[C@H]2C(=O)/C(C)=C/CC/C(C)=C/CC[C@@]3(C=O)O[C@@H]3C[C@H]12 (relative stereo) [DURUMOLIDE L] | inactive | inactive | 1.2% | inactive |  |  |

Source: ChEMBL document CHEMBL1158431, “Anti-inflammatory cembranolides from the soft coral Lobophytum durum” (2009)
